Data reported in ChEMBL document CHEMBL1649165, “Activity profile in vitro of micafungin against Spanish clinical isolates of common and emerging species of yeasts and molds” (2009).
Converted amounts (≈) assume the structure as drawn. *1 amine or outer side, *2 acyl side, *3 side chain or, on linkers, in order; H or OH if unused. Where a SMILES comes first, the peptide text is derived from it. Bridges are numbered along the chain shown (N, C = ends). [ ]: non-standard residue; d: D form. The star is where a group is joined. hTyr(3S-OH,4S-OH,3'-OSO3H) = N[C@H](C(=O)O)[C@H](O)[C@@H](O)c1ccc(O)c(OS(=O)(=O)O)c1; Orn(4R-OH,5R-OH) = O=C([C@H](C[C@@H](O)[C@@H](O)N[*:3])N[*:1])[*:2]; Pro(3S-OH,4S-Me) = C[C@H]1CN[C@H](C(=O)O)[C@H]1O; X1 = CCCCCOc1ccc(-c2cc(-c3ccc(C(=O)*)cc3)no2)cc1; Gln(3R-OH) = NC(=O)C[C@@H](O)[C@H](N)C(=O)O; Hyp = O=C(O)[C@@H]1C[C@@H](O)CN1

Key:
Assay type in all cases: functional
Geotrichum candidum = test: Antimicrobial activity against Galactomyces geotrichum by broth microdilution method
Trichosporon dermatis = test: Antimicrobial activity against Trichosporon dermatis by broth microdilution method; conditions: Cutaneotrichosporon dermatis
In short: (§1)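 Nonfermentative yeast clinical isolates (Rhodotorula, Trichosporon) tested by broth microdilution. The EUCAST yeast recommendations were followed strictly, with one minor modification to improve growth. MIC was read as the endpoint.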

[Candida] intermedia = Antimicrobial activity against Candida intermedia by broth microdilution method; conditions: Sungouiella intermedia
In short: (§2)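 Clinical isolates from human patients, tested by broth microdilution using the AFST-EUCAST reference procedure for fermentative yeasts. The MIC was read per that reference method.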

Aspergillus niger = test: Antimicrobial activity against Aspergillus niger by broth microdilution method
In short: (§3)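 Clinical mould isolates, tested by broth microdilution using the AFST-EUCAST reference method for filamentous fungi. For echinocandins, the endpoint was the minimum effective concentration: the lowest drug concentration giving aberrant hyphal growth, read with an inverted microscope.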

Candida parapsilosis = test: Antimicrobial activity against Candida parapsilosis by broth microdilution method; conditions: Lodderomyces parapsilosis; in short: as §2
Kluyveromyces marxianus = test: Antimicrobial activity against Candida kefyr by broth microdilution method; in short: as §2
Aureobasidium pullulans = test: Antimicrobial activity against Aureobasidium pullulans by broth microdilution method
Paecilomyces variotii = test: Antimicrobial activity against Paecilomyces variotii by broth microdilution method
In short: (§4)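 Filamentous fungus clinical isolates tested by the AFST-EUCAST reference broth microdilution method for moulds. For echinocandins, the endpoint was the minimum effective concentration: the lowest drug concentration giving aberrant hyphal growth, read with an inverted microscope.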

Papiliotrema laurentii = test: Antimicrobial activity against Cryptococcus laurentii by broth microdilution method
In short: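 Clinical isolates of nonfermentative yeasts, tested by broth microdilution following EUCAST recommendations. The only change from that method was a minor modification to improve growth.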

[1] = Antimicrobial activity against Rhizopus microsporus by broth microdilution method; in short: as §4
Trichoderma = test: Antimicrobial activity against Trichoderma spp. by broth microdilution method; in short: as §4
Aspergillus ochraceus = test: Antimicrobial activity against Aspergillus ochraceus by broth microdilution method; in short: as §3
Aspergillus sclerotiorum = test: Antimicrobial activity against Aspergillus sclerotiorum by broth microdilution method; in short: as §3
Rhodotorula glutinis = test: Antimicrobial activity against Rhodotorula glutinis by broth microdilution method; in short: as §1
Magnusiomyces capitatus = test: Antimicrobial activity against Dipodascus capitatus by broth microdilution method
Aspergillus flavus = test: Antimicrobial activity against Aspergillus flavus by broth microdilution method; in short: as §3
Lomentospora prolificans = test: Antimicrobial activity against Scedosporium prolificans by broth microdilution method; in short: as §4
Trichosporon ovoides = test: Antimicrobial activity against Trichosporon ovoides by broth microdilution method; in short: as §1
Yarrowia lipolytica = test: Antimicrobial activity against Yarrowia lipolytica by broth microdilution method
Fusarium verticillioides = test: Antimicrobial activity against Fusarium verticillioides by broth microdilution method; in short: as §4
Alternaria alternata = test: Antimicrobial activity against Alternaria alternata by broth microdilution method; in short: as §3
Fusarium oxysporum = test: Antimicrobial activity against Fusarium oxysporum by broth microdilution method; in short: as §3
Diutina rugosa = test: Antimicrobial activity against Candida rugosa by broth microdilution method; in short: as §2
Aspergillus glaucus = test: Antimicrobial activity against Aspergillus glaucus by broth microdilution method; in short: as §3
Lewia infectoria = test: Antimicrobial activity against Alternaria infectoria by broth microdilution method; in short: as §3
Rhodotorula mucilaginosa = test: Antimicrobial activity against Rhodotorula mucilaginosa by broth microdilution method; in short: as §1
Aspergillus terreus = test: Antimicrobial activity against Aspergillus terreus by broth microdilution method; in short: as §3
Nakaseomyces glabratus = test: Antimicrobial activity against Candida glabrata by broth microdilution method; in short: as §2
Aspergillus nidulans = test: Antimicrobial activity against Aspergillus nidulans by broth microdilution method; in short: as §3
Wickerhamomyces anomalus = test: Antimicrobial activity against Candida pelliculosa by broth microdilution method; conditions: Hansenula anomala; in short: as §2
Rhizopus arrhizus = test: Antimicrobial activity against Rhizopus oryzae by broth microdilution method; in short: as §4
Penicillium = test: Antimicrobial activity against Penicillium spp. by broth microdilution method; in short: as §4
Aspergillus fumigatus = test: Antimicrobial activity against Aspergillus fumigatus by broth microdilution method; in short: as §3
Torulaspora delbrueckii = test: Antimicrobial activity against Candida coliculosa by broth microdilution method; in short: as §2
[2] = system: Meyerozyma guilliermondii; test: Antimicrobial activity against Candida guilliermondii by broth microdilution method; in short: as §2
Fusarium reticulatum = test: Antimicrobial activity against Fusarium reticulatum by broth microdilution method; in short: as §4
Fusarium equiseti = test: Antimicrobial activity against Fusarium equiseti by broth microdilution method; in short: as §3
Aspergillus sydowii = test: Antimicrobial activity against Aspergillus sydowii by broth microdilution method; in short: as §3
[Candida] inconspicua = Antimicrobial activity against Candida inconspicua by broth microdilution method; conditions: Pichia inconspicua; in short: as §2
Fusarium proliferatum = test: Antimicrobial activity against Fusarium proliferatum by broth microdilution method; in short: as §3
Hortaea werneckii = test: Antimicrobial activity against Hortaea werneckii by broth microdilution method

With `CCCCCOc1ccc(-c2cc(-c3ccc(C(=O)N[C@H]4C[C@@H](O)[C@@H](O)NC(=O)[C@@H]5[C@@H](O)[C@@H](C)CN5C(=O)[C@H]([C@H](O)CC(N)=O)NC(=O)[C@H]([C@H](O)[C@@H](O)c5ccc(O)c(OS(=O)(=O)O)c5)NC(=O)[C@@H]5C[C@@H](O)CN5C(=O)[C@H]([C@@H](C)O)NC4=O)cc3)no2)cc1` [MICAFUNGIN] (X1-[Orn(4R-OH,5R-OH)]T[Hyp][hTyr(3S-OH,4S-OH,3'-OSO3H)][Gln(3R-OH)][Pro(3S-OH,4S-Me)]; lactam 1-C) the MIC50 (Geotrichum candidum) was > 16 µg/mL, the MIC90 (Geotrichum candidum) was > 16 µg/mL and the MIC50 (Trichosporon dermatis) was > 16 µg/mL. For the same compound, the MIC90 (Trichosporon dermatis) was > 16 µg/mL, the MIC50 ([Candida] intermedia) was 0.03 µg/mL (≈ 0.0236 µM) and the MIC90 ([Candida] intermedia) was 0.12 µg/mL (≈ 0.0945 µM). It also gave an MIC50 (Aspergillus niger) of 0.03 µg/mL (≈ 0.0236 µM), an MIC90 (Aspergillus niger) of 0.06 µg/mL (≈ 0.0472 µM) and an MIC50 (Candida parapsilosis) of 0.5 µg/mL (≈ 0.394 µM). For the same compound, the MIC90 (Candida parapsilosis) was 1 µg/mL (≈ 0.787 µM), the MIC50 (Kluyveromyces marxianus) was 0.03 µg/mL (≈ 0.0236 µM) and the MIC90 (Kluyveromyces marxianus) was 0.03 µg/mL (≈ 0.0236 µM). It also gave an MIC50 (Aureobasidium pullulans) of 0.03 µg/mL (≈ 0.0236 µM), an MIC90 (Aureobasidium pullulans) of 0.06 µg/mL (≈ 0.0472 µM) and an MIC50 (Paecilomyces variotii) of 0.03 µg/mL (≈ 0.0236 µM). For the same compound, the MIC90 (Paecilomyces variotii) was 0.03 µg/mL (≈ 0.0236 µM), the MIC50 (Papiliotrema laurentii) was > 16 µg/mL and the MIC90 (Papiliotrema laurentii) was > 16 µg/mL. The MIC50 [1] was > 16 µg/mL, the MIC90 [1] was > 16 µg/mL and the MIC50 (Trichoderma) was > 16 µg/mL. The MIC90 (Trichoderma) was > 16 µg/mL, the MIC50 (Aspergillus ochraceus) was 0.06 µg/mL (≈ 0.0472 µM) and the MIC90 (Aspergillus ochraceus) was 0.25 µg/mL (≈ 0.197 µM). The MIC50 (Aspergillus sclerotiorum) was 0.06 µg/mL (≈ 0.0472 µM), the MIC90 (Aspergillus sclerotiorum) was 0.25 µg/mL (≈ 0.197 µM) and the MIC50 (Rhodotorula glutinis) was > 16 µg/mL. The MIC90 (Rhodotorula glutinis) was > 16 µg/mL, the MIC50 (Magnusiomyces capitatus) was > 16 µg/mL and the MIC90 (Magnusiomyces capitatus) was > 16 µg/mL. For the same compound, the MIC50 (Aspergillus flavus) was > 16 µg/mL, the MIC90 (Aspergillus flavus) was > 16 µg/mL and the MIC50 (Lomentospora prolificans) was 8 µg/mL (≈ 6.3 µM). For the same compound, the MIC90 (Lomentospora prolificans) was > 16 µg/mL, the MIC50 (Trichosporon ovoides) was > 16 µg/mL and the MIC90 (Trichosporon ovoides) was > 16 µg/mL. The MIC50 (Yarrowia lipolytica) was 0.03 µg/mL (≈ 0.0236 µM), the MIC90 (Yarrowia lipolytica) was 1 µg/mL (≈ 0.787 µM) and the MIC50 (Fusarium verticillioides) was > 16 µg/mL. The MIC90 (Fusarium verticillioides) was > 16 µg/mL, the MIC50 (Alternaria alternata) was 0.25 µg/mL (≈ 0.197 µM) and the MIC90 (Alternaria alternata) was > 16 µg/mL. The MIC50 (Fusarium oxysporum) was > 16 µg/mL, the MIC90 (Fusarium oxysporum) was > 16 µg/mL and the MIC50 (Diutina rugosa) was 0.03 µg/mL (≈ 0.0236 µM). It also gave an MIC90 (Diutina rugosa) of 0.12 µg/mL (≈ 0.0945 µM), an MIC50 (Aspergillus glaucus) of 0.06 µg/mL (≈ 0.0472 µM) and an MIC90 (Aspergillus glaucus) of 0.25 µg/mL (≈ 0.197 µM). For the same compound, the MIC50 (Lewia infectoria) was > 16 µg/mL, the MIC90 (Lewia infectoria) was > 16 µg/mL and the MIC50 (Rhodotorula mucilaginosa) was > 16 µg/mL. The MIC90 (Rhodotorula mucilaginosa) was > 16 µg/mL, the MIC50 (Aspergillus terreus) was 0.03 µg/mL (≈ 0.0236 µM) and the MIC90 (Aspergillus terreus) was 0.03 µg/mL (≈ 0.0236 µM). It also gave an MIC50 (Nakaseomyces glabratus) of 0.03 µg/mL (≈ 0.0236 µM), an MIC90 (Nakaseomyces glabratus) of 0.03 µg/mL (≈ 0.0236 µM) and an MIC50 (Aspergillus nidulans) of 0.03 µg/mL (≈ 0.0236 µM). For the same compound, the MIC90 (Aspergillus nidulans) was > 16 µg/mL, the MIC50 (Wickerhamomyces anomalus) was 0.03 µg/mL (≈ 0.0236 µM) and the MIC90 (Wickerhamomyces anomalus) was 0.12 µg/mL (≈ 0.0945 µM). The MIC50 (Rhizopus arrhizus) was > 16 µg/mL, the MIC90 (Rhizopus arrhizus) was > 16 µg/mL and the MIC50 (Penicillium) was 0.03 µg/mL (≈ 0.0236 µM). It also gave an MIC90 (Penicillium) of 0.06 µg/mL (≈ 0.0472 µM), an MIC50 (Aspergillus fumigatus) of 0.03 µg/mL (≈ 0.0236 µM) and an MIC90 (Aspergillus fumigatus) of 0.03 µg/mL (≈ 0.0236 µM). The MIC50 (Torulaspora delbrueckii) was 0.03 µg/mL (≈ 0.0236 µM), the MIC90 (Torulaspora delbrueckii) was 0.12 µg/mL (≈ 0.0945 µM) and the MIC50 [2] was 0.12 µg/mL (≈ 0.0945 µM). For the same compound, the MIC90 [2] was 1 µg/mL (≈ 0.787 µM), the MIC50 (Fusarium reticulatum) was > 16 µg/mL and the MIC90 (Fusarium reticulatum) was > 16 µg/mL. For the same compound, the MIC50 (Fusarium equiseti) was > 16 µg/mL, the MIC90 (Fusarium equiseti) was > 16 µg/mL and the MIC50 (Aspergillus sydowii) was 0.03 µg/mL (≈ 0.0236 µM). The MIC90 (Aspergillus sydowii) was 0.03 µg/mL (≈ 0.0236 µM), the MIC50 ([Candida] inconspicua) was 0.03 µg/mL (≈ 0.0236 µM) and the MIC90 ([Candida] inconspicua) was 0.12 µg/mL (≈ 0.0945 µM). For the same compound, the MIC50 (Fusarium proliferatum) was > 16 µg/mL, the MIC90 (Fusarium proliferatum) was > 16 µg/mL and the MIC50 (Hortaea werneckii) was 0.03 µg/mL (≈ 0.0236 µM). It also gave an MIC90 (Hortaea werneckii) of 0.06 µg/mL (≈ 0.0472 µM).
